The values below come from ChEMBL document CHEMBL3102839, “Growth inhibitory activity for cancer cell lines of lapachol and its natural and semi-synthetic derivatives” (Bioorg Med Chem Lett, 2014).

Where only a bound is given, the exact number is not on record here.

In data set [1] the test system is SK-MEL-28. The data set can be described thus: Growth inhibition of human SK-MEL-28 cells by MTT assay. The class given is functional, cell-based. A digest of the protocol:
(§1)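 In vitro MTT colorimetric read-out of growth inhibition. Each compound was run across a six-line human cancer panel chosen for differing resistance to pro-apoptotic stimuli. IC50 was taken as the growth inhibitory concentration. No reference drug was included.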

A short description of data set [2]: Growth inhibition of human Hs683 cells by MTT assay. The following applies: Hs 683. Format: functional, cell-based. In a few lines: as §1
Data set [3] deals with PC-3. As to the kind of experiment: Growth inhibition of human PC3 cells by MTT assay. Format: functional, cell-based. In a few lines:
as §1

For data set [4], the system named is LoVo. As to the kind of experiment: Growth inhibition of human LoVo cells by MTT assay. Format: functional, cell-based. A digest of the protocol: as §1
A short description of data set [5]: Growth inhibition of human U373 cells by MTT assay. The class given is functional, cell-based, U-373MG ATCC. The following applies: U373 MG. A digest of the protocol:
as §1

Data set [6] is described as follows: Chemical stability of the compound in cell culture medium assessed as compound recovery after 72 hrs. Particulars: read-out: Drug recovery. The class given is physicochemical.
Data set [7] concerns A549. The data set can be described thus: Growth inhibition of human A549 cells by MTT assay. The class given is functional, cell-based. In a few lines: as §1
A short description of data set [8]: Growth inhibition of hTERT expressing human RPE1 cells. Format: functional, TERT-RPE1. Particulars: RPE-1, read-out: ED50 (the source's name).
For data set [9], the system named is Lu1. As to the kind of experiment: Growth inhibition of human Lu1 cells. Particulars: read-out: ED50 (the source's name). Format: functional.
In data set [10] the test system is KB. As to the kind of experiment: Growth inhibition of human KB cells. Format: functional. Particulars: read-out: ED50 (the source's name).
In data set [11] the test system is LNCaP. As to the kind of experiment: Growth inhibition of human LNCAP cells. The class given is functional. The following applies: read-out: ED50 (the source's name).
The test system of data set [12] is Col2. As to the kind of experiment: Growth inhibition of human Col2 cells. Format: functional. The following applies: read-out: ED50 (the source's name).

`CCCCCCCCCCCCCCCCCC(=O)OC1=C(CC=C(C)C)C(=O)c2ccccc2C1=O`: the IC50 in [1], in data set [2], in [3], in data set [4], in data set [5] and in data set [7] was over 100 µM throughout. In addition, the remaining at 72 h in data set [6] was over 95%.

On to `CCOC1=C(CC=C(C)C)C(=O)c2ccccc2C1=O`, for which the IC50 in data set [1], in data set [2], in data set [3], in data set [4], in [5] and in [7] was over 100 µM throughout.

Regarding `CCCCCCCC/C=C\CCCCCCCC(=O)OC1=C(CC=C(C)C)C(=O)c2ccccc2C1=O`, the IC50 was determined as 73 µM in [1]; 85 µM in data set [2]; 65 µM in data set [3]; 57 µM in [4]; 84 µM in data set [5]; 59 µM in data set [7]. Further, the remaining at 72 h in [6] is over 95%.

In the case of `COC1=C(CC=C(C)C)C(=O)c2ccccc2C1=O`, the half-maximal inhibitory concentration (IC50) in data set [1] was 27 µM; in data set [2], 36 µM; in data set [3], 42 µM; in data set [4], 57 µM; in data set [5], 78 µM; in data set [7], 36 µM.

Consider `CC(C)=CCOC1=C(CC=C(C)C)C(=O)c2ccccc2C1=O`, for which the IC50 is 29 µM in [1]; 41 µM in [2]; 38 µM in data set [3]; 32 µM in [4]; over 100 µM in [5]; 33 µM in data set [7].

In the case of `CCCCCCCCCCCCCC(=O)OC1=C(CC=C(C)C)C(=O)c2ccccc2C1=O`, the IC50 in data set [1] was 50 µM; in data set [2], 89 µM; in data set [3], 43 µM; in data set [4], 50 µM; in data set [5], over 100 µM; in data set [7], 49 µM. Besides, the remaining at 72 h in [6] was over 95%.

Consider `O=C1C(O)=C(Cc2ccccc2)C(=O)c2ccccc21`, for which the IC50 is over 100 µM in [1]; over 100 µM in [2]; 91 µM in data set [3]; 42 µM in data set [4]; over 100 µM in data set [5]; over 100 µM in data set [7].

On to `O=C1C=C(O)C(=O)c2ccccc21` [LAWSONE], for which the IC50 in [1] was over 100 µM; in [2] it was 31 µM; in data set [3] it was over 100 µM; in data set [4], over 100 µM; in [5], over 100 µM; in data set [7], 58 µM.

As to `O=C1C(O)=C(/C=C/c2ccccc2)C(=O)c2ccccc21`, the IC50 in data set [1] is over 100 µM; in data set [2], 42 µM; in [3] it was over 100 µM; in data set [4] it was 82 µM; in [5] it was over 100 µM; in data set [7] it was over 100 µM.

Consider `CC(=O)OC1=C(CC=C(C)C)C(=O)c2ccccc2C1=O`, for which the IC50 was 13 µM in data set [1]; 31 µM in data set [2]; 4 µM in data set [3]; 8 µM in data set [4]; 30 µM in data set [5]; 5 µM in data set [7]. Besides, in [6], the remaining at 72 h was over 95%.

`CC(C)=CCC/C(C)=C/CC1=C(O)C(=O)c2ccccc2C1=O`: the IC50 was 28 µM in data set [1]; 11 µM in data set [2]; 12 µM in data set [3]; 7 µM in data set [4]; 48 µM in data set [5]; 12 µM in [7].

Regarding `CCCCCCCCCCCC(=O)OC1=C(CC=C(C)C)C(=O)c2ccccc2C1=O`, the IC50 in data set [1] was 18 µM; in data set [2], 18 µM; in [3], 27 µM; in data set [4] it was 27 µM; in [5] it was 31 µM; in data set [7] it was 35 µM. Moreover, the remaining at 72 h in data set [6] was over 95%.

For the compound `CC(C)=CCC1=C(Cl)C(=O)c2ccccc2C1=O`, the IC50 in data set [1] came to 31 µM; in data set [2], 33 µM; in data set [3], 27 µM; in [4] it was 25 µM; in data set [5] it was 26 µM; in data set [7] it was 34 µM. The EC50 in data set [8], in data set [9], in data set [10], in data set [11] and in data set [12] was 12.2 µM throughout.

On to `CC(C)=CCC1=C(O)C(=O)c2ccccc2C1=O` [LAPACHOL], for which the IC50 in [1] worked out at 8 µM; in data set [2] it was 11 µM; in data set [3], 4 µM; in data set [4], 9 µM; in [5] it was 8 µM; in [7], 8 µM.

`C=CCOC1=C(CC=C(C)C)C(=O)c2ccccc2C1=O`: the IC50 came to 23 µM in data set [1]; 28 µM in data set [2]; 28 µM in data set [3]; 22 µM in data set [4]; 75 µM in [5]; 26 µM in data set [7].

Regarding `CCCCCCCCCCCCCCCC(=O)OC1=C(CC=C(C)C)C(=O)c2ccccc2C1=O`, the IC50 in data set [1] amounted to 33 µM; in [2], 48 µM; in [3], 35 µM; in [4], 29 µM; in data set [5], 54 µM; in data set [7], 38 µM. The remaining at 72 h in data set [6] is over 95%.

For `CCCOC1=C(CC=C(C)C)C(=O)c2ccccc2C1=O`, the IC50 in data set [1], in data set [2], in data set [3], in data set [4], in data set [5] and in [7] was over 100 µM in each case.
